≈ marks a conversion by molar mass, not a printed value. Calls of active or inactive are those of the source. No cut-off for these calls is given here.
Assays:
Lipomyces lipofer [1] = test: Antimicrobial activity against Lipomyces lipofer NCIM 3252 after 72 hrs by serial dilution method; format: functional; conditions: NCIM 3252, 72 h
Procedure, shortened: (§1)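 MIC by broth dilution in Sabouraud's dextrose broth, only for fungi sensitive in disc diffusion. Two-fold serial dilutions of compounds are made in 1 ml broth per tube, range 3.9 to 1000. Inoculated tubes are incubated at 27 °C for 72 h.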

Aspergillus fumigatus [2] = test: Antimicrobial activity against Aspergillus fumigatus NCIM 902 after 72 hrs by serial dilution method; format: functional; conditions: NCIM 902, 72 h; procedure, shortened: as §1
Pseudomonas aeruginosa [3] = test: Antimicrobial activity against Pseudomonas aeruginosa NCIM 2200 after 24 hrs by serial dilution method; format: functional; conditions: NCIM 2200, 24 h
Procedure, shortened: (§2)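 Broth dilution MIC in nutrient broth, run only for organisms found sensitive in disc diffusion. Compounds are two-fold serially diluted in 1 ml sterile broth per tube, spanning 3.9 to 1000. Inoculated tubes are incubated at 37 °C for 24 h.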

[4] = test system: Rhodococcus corynebacterioides; test: Antimicrobial activity against Corynebacterium rubrum NCIM 2252 after 24 hrs by serial dilution method; format: functional; conditions: Rhodococcoides corynebacterioides, NCIM 2252, 24 h; procedure, shortened: as §2
Klebsiella aerogenes = test: Antimicrobial activity against Klebsiella aerogenes NCIM 2239 after 24 hrs by serial dilution method; format: functional; conditions: NCIM 2239, 24 h; procedure, shortened: as §2
Proteus vulgaris [5] = test: Antimicrobial activity against Proteus vulgaris NCIM 2027 at 1000 ug/disk after 24 hrs by disk diffusion method; format: functional
Procedure, shortened: (§3)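 Disc diffusion on Mueller–Hinton agar. 100 µl of bacterial suspension at 10⁸ CFU/ml is spread on the plate. Discs carry test compounds at two loadings, dissolved in DMSO; DMSO alone serves as negative control. Ofloxacin disc is the positive reference. Plates are incubated at 37 °C for 24 h, and the inhibition zone diameter is measured.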

Pseudomonas aeruginosa [6] = test: Antimicrobial activity against Pseudomonas aeruginosa NCIM 2200 at 500 ug/disk after 24 hrs by disk diffusion method; format: functional
Procedure, shortened: (§4)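 Disc diffusion. 100 µl of bacterial suspension at 10⁸ CFU/ml was spread on Mueller–Hinton agar. Discs loaded with test compound dissolved in DMSO were placed on the lawn, with a DMSO-only disc as negative control. Plates were incubated at 37 °C for 24 h, and the inhibition zone diameter was measured.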

Aspergillus niger [7] = test: Antimicrobial activity against Aspergillus niger NCIM 1196 at 500 ug/disk after 72 hrs by disk diffusion method
Lipomyces lipofer [8] = test: Antimicrobial activity against Lipomyces lipofer NCIM 3252 at 500 ug/disk after 72 hrs by disk diffusion method; format: functional; conditions: for zone of inhibition at 500 µg/disc: NCIM 3252, 72 h, read-out: DIZ
Procedure, shortened: (§5)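 Disc diffusion on Sabouraud's dextrose agar. 100 µl of fungal suspension at 10⁶ CFU/ml is spread on the plate. Discs carry test compounds at two loadings in DMSO; DMSO alone is the negative control. Clotrimazole disc is the positive reference. Plates are incubated at 27 °C for 72 h, and the zone of inhibition diameter is measured.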

Staphylococcus = test: Antimicrobial activity against Staphylococcus albus NCIM 2178 after 24 hrs by serial dilution method; format: functional; conditions: NCIM 2178, 24 h
Aspergillus parasiticus = test: Antimicrobial activity against Aspergillus parasiticus NCIM 904 at 500 ug/disk after 72 hrs by disk diffusion method; format: functional; conditions: NCIM 904, 72 h, read-out: DIZ; procedure, shortened: as §5
Aspergillus niger [9] = test: Antimicrobial activity against Aspergillus niger NCIM 1196 at 1000 ug/disk after 72 hrs by disk diffusion method
Salmonella typhimurium = test: Antimicrobial activity against Salmonella Typhimurium NCIM 2501 after 24 hrs by serial dilution method; format: functional, Salmonella enterica subsp. enterica serovar Typhimurium; conditions: Salmonella enterica, NCIM 2501, 24 h
Trichoderma viride [10] = test: Antimicrobial activity against Trichoderma viride NCIM 1195 after 72 hrs by serial dilution method; format: functional; conditions: NCIM 1195, 72 h
Procedure, shortened: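 MIC by broth dilution in Sabouraud's dextrose broth, run only on fungi found sensitive in the disc assay. Twofold serial dilutions were made in 1 ml broth per tube, covering 3.9 to 1000. Inoculated tubes were incubated at 27 °C for 72 h.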

Bacillus cereus [11] = test: Antimicrobial activity against Bacillus cereus NCIM 2155 after 24 hrs by serial dilution method; format: functional; conditions: NCIM 2155, 24 h; procedure, shortened: as §2
Aliivibrio fischeri = test: Antimicrobial activity against Vibrio fischeri NCIM 2154 at 500 ug/disk after 24 hrs by disk diffusion method; format: functional; conditions: NCIM 2154, 24 h, read-out: DIZ; procedure, shortened: as §4
Bacillus cereus [12] = test: Antimicrobial activity against Bacillus cereus NCIM 2155 at 500 ug/disk after 24 hrs by disk diffusion method; format: functional; conditions: for zone of inhibition at 500 µg/disc: NCIM 2155, 24 h, read-out: DIZ; procedure, shortened: as §3
Bacillus subtilis = test: Antimicrobial activity against Bacillus subtilis NCIM 2063 after 24 hrs by serial dilution method; format: functional; conditions: NCIM 2063, 24 h; procedure, shortened: as §2
Proteus vulgaris [13] = test: Antimicrobial activity against Proteus vulgaris NCIM 2027 after 24 hrs by serial dilution method; format: functional; conditions: NCIM 2027, 24 h; procedure, shortened: as §2
Penicillium chrysogenum = test: Antimicrobial activity against Penicillium chrysogenum NCIM 707 after 72 hrs by serial dilution method; format: functional; conditions: NCIM 707, 72 h; procedure, shortened: as §1
Trichoderma viride [14] = test: Antimicrobial activity against Trichoderma viride NCIM 1195 at 500 ug/disk after 72 hrs by disk diffusion method; format: functional; conditions: NCIM 1195, 72 h, read-out: DIZ
Procedure, shortened: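 Fungal disc diffusion. 100 µl of suspension at 10⁶ CFU/ml was spread on Sabouraud's dextrose agar. Discs carrying test compound in DMSO were applied, with a DMSO-only disc as negative control. Plates were incubated at 27 °C for 72 h, and the zone of inhibition diameter was measured.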

Aspergillus fumigatus [15] = test: Antimicrobial activity against Aspergillus fumigatus NCIM 902 at 500 ug/disk after 72 hrs by disk diffusion method; format: functional; procedure, shortened: as §5

Compound | MIC (Lipomyces lipofer [1]) | MIC (Aspergillus fumigatus [2]) | MIC [4] | MIC (Klebsiella aerogenes) | diameter of the inhibition zone (DIZ) (Aspergillus niger [7]) | zone of inhibition at 500 µg/disc (Lipomyces lipofer [8]) | zone of inhibition at 500 µg/disc (Aspergillus parasiticus) | diameter of the inhibition zone (DIZ) (Aspergillus niger [9]) | MIC (Salmonella typhimurium) | MIC (Trichoderma viride [10]) | MIC (Bacillus cereus [11]) | zone of inhibition at 500 µg/disc (Aliivibrio fischeri) | zone of inhibition at 500 µg/disc (Bacillus cereus [12]) | MIC (Bacillus subtilis) | MIC (Penicillium chrysogenum) | zone of inhibition at 500 µg/disc (Trichoderma viride [14]) | diameter of the inhibition zone (DIZ) (Proteus vulgaris [5]) | diameter of the inhibition zone (DIZ) (Pseudomonas aeruginosa [6]) | diameter of the inhibition zone (DIZ) (Lipomyces lipofer [8]) | diameter of the inhibition zone (DIZ) (Aspergillus fumigatus [15]) | other results
CC1(C)CC(=O)C2=C(C1)Nc1c(ccc3ccccc13)C2c1cccc([N+](=O)[O-])c1 (configuration not stated) | 62.5 µg/mL (≈ 157 µM) | 62.5 µg/mL (≈ 157 µM) | 125 µg/mL (≈ 314 µM) | 31.2 µg/mL (≈ 78.3 µM) | inactive | 8 mm | 10 mm | inactive | 15.6 µg/mL (≈ 39.2 µM) | 31.2 µg/mL (≈ 78.3 µM) | 15.6 µg/mL (≈ 39.2 µM) | 7 mm | 10 mm | 31.2 µg/mL (≈ 78.3 µM) | 62.5 µg/mL (≈ 157 µM) | 10 mm |  |  |  |  | MIC (Pseudomonas aeruginosa [3]): 125 µg/mL (≈ 314 µM); zone of inhibition at 1000 µg/disc (Proteus vulgaris [5]; NCIM 2027, 24 h, read-out: DIZ): 9 mm; zone of inhibition at 500 µg/disc (Pseudomonas aeruginosa [6]; NCIM 2200, 24 h, read-out: DIZ): 7 mm; MIC (Staphylococcus): 125 µg/mL (≈ 314 µM); MIC (Proteus vulgaris [13]): 125 µg/mL (≈ 314 µM); zone of inhibition at 500 µg/disc (Aspergillus fumigatus [15]; NCIM 902, 72 h, read-out: DIZ): 8 mm
CC1(C)CC(=O)C2=C(C1)Nc1c(ccc3ccccc13)C2c1cccc(Cl)c1 (configuration not stated) | 125 µg/mL (≈ 322 µM) | 62.5 µg/mL (≈ 161 µM) | 125 µg/mL (≈ 322 µM) | 125 µg/mL (≈ 322 µM) | inactive |  | 11 mm | inactive | 62.5 µg/mL (≈ 161 µM) | 15.6 µg/mL (≈ 40.2 µM) | 62.5 µg/mL (≈ 161 µM) | 7 mm | 9 mm | 62.5 µg/mL (≈ 161 µM) | 62.5 µg/mL (≈ 161 µM) | 10 mm | inactive | inactive | inactive | inactive | 
CC1(C)CC(=O)C2=C(C1)Nc1c(ccc3ccccc13)C2c1ccccc1Cl (configuration not stated) | 125 µg/mL (≈ 322 µM) | 125 µg/mL (≈ 322 µM) |  | 125 µg/mL (≈ 322 µM) | inactive | 7 mm | 8 mm | inactive | 31.2 µg/mL (≈ 80.4 µM) | 125 µg/mL (≈ 322 µM) | 31.2 µg/mL (≈ 80.4 µM) | 7 mm | 8 mm | 62.5 µg/mL (≈ 161 µM) |  | 7 mm | inactive | inactive |  | inactive | 
O=C1CCCC2=C1C(c1ccccc1Cl)c1ccc3ccccc3c1N2 (configuration not stated) |  | 62.5 µg/mL (≈ 174 µM) | 125 µg/mL (≈ 347 µM) |  | inactive |  | 8 mm | inactive |  | 62.5 µg/mL (≈ 174 µM) |  | 7 mm |  | 62.5 µg/mL (≈ 174 µM) |  | 9 mm | inactive | inactive | inactive | inactive | diameter of the inhibition zone (DIZ) (Bacillus cereus [12]): inactive

— ChEMBL document CHEMBL1138564, “Microwave-induced synthesis and anti-microbial activities of 7,10,11,12-tetrahydrobenzo[c]acridin-8(9H)-one derivatives” (2009)
